Converted amounts (≈) assume the structure as drawn.
Legend:
physchem [1] = settings: octanol/water, pH 7.4
[2] = Solubility in FaSSIF-V1 medium; type: physicochemical
[3] = Aqueous solubility at pH 7; type: physicochemical
[4] = Solubility in FeSSIF-V1 medium; type: physicochemical
physchem [5] = assay: physchem
[6] = Plasma concentration in DBA/1 mouse plasma at 30 mg/kg, po administered as single dose measured after 24 hrs; type: ADME, organism-based
How it was run: (§1)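 Naive male DBA/1 mice received one oral dose within the 1–100 mg/kg range, alongside a vehicle group. Compound plasma concentration was measured at 0.5, 6 or 24 h post-dose, with n = 3–5 per dose group. Values are mean + SEM, and the limit of quantification was 1.52 ng/mL.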

[7] = Cmax in DBA/1 mouse plasma at 100 mg/kg, po administered as single dose measured after 0.5 hrs; type: ADME, organism-based; set-up: route oral, dose 100 mg/kg, time 0.5 hrs
How it was run: as §1

[8] = Tmax in DBA/1 mouse at 1 to 100 mg/kg, po administered as single dose measured after 0.5 to 24 hrs; type: ADME, organism-based; settings: in vivo, dose 1-100 mg/kg, time 0.5-24 hrs
How it was run: as §1

[9] = Plasma concentration in DBA/1 mouse plasma at 100 mg/kg, po administered as single dose measured after 24 hrs; type: ADME, organism-based
How it was run: as §1

[10] = Drug level in plasma of DBA/1 mouse at 1 to 100 mg/kg, po administered as single dose measured after 0.5 to 24 hrs; type: ADME, organism-based; settings: in vivo, dose 1-100 mg/kg, time 0.5-24 hrs
How it was run: as §1

[11] = Cmax in DBA/1 mouse plasma at 1 mg/kg, po administered as single dose measured after 0.5 hrs; type: ADME, organism-based; set-up: route oral, time 0.5 hrs, dose 1 mg/kg
How it was run: as §1

[12] = Volume of distribution at steady state in Wistar rat at 1 mg/kg, iv after 24 hrs by LC-MS-MS analysis; type: ADME, organism-based; settings: in vivo, read-out: Vdss
How it was run: (§2)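 Single intravenous dose of 1 mg/kg in rat and in dog, with n = 2 animals per species. Parameters are reported as averages. Blood clearance is plasma clearance corrected for blood/plasma partitioning and expressed as a fraction of liver blood flow.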

[13] = Plasma concentration in Wistar rat at 10 mg/kg, po after 8 hrs by LC-MS-MS analysis; type: ADME, organism-based
How it was run: (§3)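 Rats received a single oral dose of 10 mg/kg (n = 3). Parameters are averages and Tmax is the median. Plasma was sampled at 8 h post-dose, among other times. Bioavailability is referenced to the 1 mg/kg iv dose (n = 2).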

[14] = AUC (0 to infinity) in beagle dog at 1 mg/kg, iv after 24 hrs by LC-MS-MS analysis; type: ADME, organism-based, Canis lupus familiaris; set-up: route intravenous, dose 1 mg/kg, time 24 hrs; settings: in vivo
How it was run: as §2

[15] = Cmax in beagle dog at 1 mg/kg, po after 24 hrs by LC-MS-MS analysis; type: ADME, organism-based, Canis lupus familiaris; set-up: route oral, dose 1 mg/kg, time 24 hrs; settings: in vivo
How it was run: (§4)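 Dogs received a single oral dose of 1 mg/kg (n = 2). Parameters are averages and Tmax is the median. Plasma was sampled at 8 h post-dose, among other times. Bioavailability is referenced to the 1 mg/kg iv dose (n = 2).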

[16] = Tmax in beagle dog at 1 mg/kg, po after 24 hrs by LC-MS-MS analysis; type: ADME, organism-based, Canis lupus familiaris; settings: in vivo
How it was run: as §4

[17] = Cmax in Wistar rat at 10 mg/kg, po after 24 hrs by LC-MS-MS analysis; type: ADME, organism-based; set-up: route oral, time 24 hrs, dose 10 mg/kg; settings: in vivo
How it was run: as §3

[18] = Plasma concentration in beagle dog at 1 mg/kg, po after 8 hrs by LC-MS-MS analysis; type: ADME, organism-based, Canis lupus familiaris
How it was run: as §4

[19] = AUC (0 to infinity) in Wistar rat at 1 mg/kg, iv after 24 hrs by LC-MS-MS analysis; type: ADME, organism-based; set-up: route intravenous, dose 1 mg/kg, time 24 hrs; settings: in vivo
How it was run: as §2

[20] = AUC (0 to last) in beagle dog at 1 mg/kg, po after 24 hrs by LC-MS-MS analysis; type: ADME, organism-based, Canis lupus familiaris; set-up: route oral, time 24 hrs, dose 1 mg/kg; settings: in vivo
How it was run: as §4

[21] = Tmax in Wistar rat at 10 mg/kg, po after 24 hrs by LC-MS-MS analysis; type: ADME, organism-based; settings: in vivo
How it was run: as §3

[22] = AUC (0 to last) in Wistar rat at 10 mg/kg, po after 24 hrs by LC-MS-MS analysis; type: ADME, organism-based; set-up: route oral, dose 10 mg/kg, time 24 hrs; settings: in vivo
How it was run: as §3

[23] = Oral bioavailability in beagle dog at 1 mg/kg after 24 hrs by LC-MS-MS analysis; type: ADME, organism-based, Canis lupus familiaris; settings: in vivo
How it was run: as §4

[24] = Volume of distribution at steady state in beagle dog at 1 mg/kg, iv after 24 hrs by LC-MS-MS analysis; type: ADME, organism-based, Canis lupus familiaris; settings: in vivo, read-out: Vdss
How it was run: as §2

[25] = Oral bioavailability in Wistar rat at 10 mg/kg after 24 hrs by LC-MS-MS analysis; type: ADME, organism-based; settings: in vivo
How it was run: as §3

Structure (SMILES)	logD (physchem [1])	pKa (physchem [5])	further results
CN(C)C(=O)[C@H]1CN(C2CCCCC2)CC[C@@H]1NC(=O)c1cc(-c2ccc(F)cc2F)on1 (racemic)	–	–	solubility [2]: 569 µg/mL (≈ 1240 µM); solubility [3]: 192 µg/mL (≈ 417 µM); solubility [4]: 652 µg/mL (≈ 1420 µM)
O=C(N[C@H]1CCNC[C@@H]1C(=O)NC1(c2ncccn2)CC1)c1cc(-c2ccc(F)cc2F)on1	0.6	8.1	–
O=C(NC1CCN(C2CCCCC2)CC1)c1cc(-c2ccc(F)cc2F)on1	–	–	solubility [2]: 144 µg/mL (≈ 370 µM); solubility [3]: 15 µg/mL (≈ 38.5 µM); solubility [4]: 196 µg/mL (≈ 503 µM)
O=C(N[C@H]1CCN(C2CC(F)(F)C2)C[C@@H]1C(=O)NC1(c2ncccn2)CC1)c1cc(-c2ccc(F)cc2F)on1	2.9	5.2	–
CC(C)N1CC[C@H](NC(=O)c2cc(-c3ccc(F)cc3F)on2)[C@@H](C(=O)NC2(c3ncccn3)CC2)C1	1.8	8	–
CCN1CC[C@H](NC(=O)c2cc(-c3ccc(F)cc3F)on2)[C@@H](C(=O)NC2(c3ncccn3)CC2)C1	1.8	7.6	–
COCCN1CC[C@H](NC(=O)c2cc(-c3ccc(F)cc3F)on2)[C@@H](C(=O)NC2(c3ncccn3)CC2)C1	1.9	6.7	–
O=C(N[C@H]1CCN(CC2CC2)C[C@@H]1C(=O)NC1(c2ncccn2)CC1)c1cc(-c2ccc(F)cc2F)on1	2.5	7.7	concentration at 24 h [6]: < 1.52 ng/mL; Cmax [7]: 4280 ng/mL; Tmax [8]: 30 min; solubility [2]: 513 µg/mL (≈ 982 µM); solubility [3]: 374 µg/mL (≈ 716 µM); concentration at 24 h [9]: 14 ng/mL; solubility [4]: > 880 µg/mL; Drug uptake [10]: Dose-dependent effect; Cmax [11]: 6 ng/mL
CCCN1CC[C@H](NC(=O)c2cc(-c3ccc(F)cc3F)on2)[C@@H](C(=O)NC2(c3ncccn3)CC2)C1	2.5	7.6	–
O=C(N[C@H]1CCN(CC2(F)CC2)C[C@@H]1C(=O)NC1(c2ncccn2)CC1)c1cc(-c2ccc(F)cc2F)on1	2.7	6.2	–
O=C(N[C@H]1CCN(C2CCC2)C[C@@H]1C(=O)NC1(c2ncccn2)CC1)c1cc(-c2ccc(F)cc2F)on1	2.9	7.4	–
Cl.O=C(N[C@H]1CCN(CC2CC2)C[C@@H]1C(=O)NC1(c2ncccn2)CC1)c1cc(-c2ccc(F)cc2F)on1	–	–	Vd [12]: 3.6 L/kg; concentration at 8 h [13]: 18.3 ng/mL; AUC [14]: 5940 ng·h/mL; Cmax [15]: 314 ng/mL; Tmax [16]: 90 min; Cmax [17]: 600 ng/mL; concentration at 8 h [18]: 185 ng/mL; AUC [19]: 238 ng·h/mL; AUClast [20]: 3620 ng·h/mL; Tmax [21]: 30 min; AUClast [22]: 827 ng·h/mL; bioavailability [23]: 61%; Vd [24]: 1.6 L/kg; bioavailability [25]: 35%
O=C(NC1CCN(C2CCCCC2)CC1)c1noc(-c2ccc(F)cc2F)n1	1.6	–	–
CN1CC[C@H](NC(=O)c2cc(-c3ccc(F)cc3F)on2)[C@@H](C(=O)NC2(c3ncccn3)CC2)C1	1.7	7.3	–
O=C(N[C@H]1CCN(CC2CCC2)C[C@@H]1C(=O)NC1(c2ncccn2)CC1)c1cc(-c2ccc(F)cc2F)on1	3.1	7.7	–
CC(=O)N1CC[C@H](NC(=O)c2cc(-c3ccc(F)cc3F)on2)[C@@H](C(=O)NC2(c3ncccn3)CC2)C1	1.6	< 2	–
O=C(N[C@H]1CCN(C2CC2)C[C@@H]1C(=O)NC1(c2ncccn2)CC1)c1cc(-c2ccc(F)cc2F)on1	2.4	6.1	–
O=C(N[C@H]1CCN(CCCF)C[C@@H]1C(=O)NC1(c2ncccn2)CC1)c1cc(-c2ccc(F)cc2F)on1	2.2	6.8	–

Continued, in another order:

logD (physchem [1])	pKa (physchem [5])	Structure (SMILES)	further results
> 3.8	–	O=C(N[C@H]1CCN(C2CCCCC2)C[C@@H]1C(=O)NC1(c2ccccn2)CC1)c1cc(-c2ccc(F)cc2F)on1	–
3.8	–	CC(C)(NC(=O)[C@H]1CN(C2CCCCC2)CC[C@@H]1NC(=O)c1cc(-c2ccc(F)cc2F)on1)c1ccccn1	–
3.9	–	C[C@@H](NC(=O)[C@H]1CN(C2CCCCC2)CC[C@@H]1NC(=O)c1cc(-c2ccc(F)cc2F)on1)c1ccccn1	solubility [2]: 38 µg/mL (≈ 70.7 µM); solubility [3]: 4 µg/mL (≈ 7.44 µM); solubility [4]: > 910 µg/mL
> 4.1	–	O=C(N[C@H]1CCN(C2CCCCC2)C[C@@H]1C(=O)NCc1ccccc1)c1cc(-c2ccc(F)cc2F)on1	–
2.9	–	O=C(N[C@H]1CCN(C2CCCCC2)C[C@@H]1C(=O)NC1(c2ncccn2)CC1)c1cc(-c2ccc(F)cc2F)on1	–
> 4.1	–	C[C@@H](NC(=O)[C@H]1CN(C2CCCCC2)CC[C@@H]1NC(=O)c1cc(-c2ccc(F)cc2F)on1)c1ccccc1	–

Reference: ChEMBL document CHEMBL4699667, “Discovery of the Potent, Selective, Orally Available CXCR7 Antagonist ACT-1004-1239” (J Med Chem, 2020)
